Experiment [1] deals with T1, Neuropeptide Y receptor type 1 (Homo sapiens, UniProt P25929).
T1 sequence (P25929 whole entry): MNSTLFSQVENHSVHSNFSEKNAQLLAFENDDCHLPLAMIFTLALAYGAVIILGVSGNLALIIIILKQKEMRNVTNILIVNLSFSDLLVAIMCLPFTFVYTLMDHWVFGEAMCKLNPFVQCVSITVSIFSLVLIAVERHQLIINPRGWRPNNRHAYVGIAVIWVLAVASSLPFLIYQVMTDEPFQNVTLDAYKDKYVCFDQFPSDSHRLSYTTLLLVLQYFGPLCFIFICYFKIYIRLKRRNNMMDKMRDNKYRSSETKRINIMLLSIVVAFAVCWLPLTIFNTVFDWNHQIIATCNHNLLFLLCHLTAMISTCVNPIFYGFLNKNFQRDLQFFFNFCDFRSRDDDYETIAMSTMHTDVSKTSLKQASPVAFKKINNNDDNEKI
Briefly: Displacement of (sCy5)-[Lys2 Arg4]-BVD15 from GFP-tagged Y1R in human HEK293T cells assessed as inhibitory constant incubated for 5 mins followed by (sCy5)-[Lys2 Arg4]-BVD15 addition and measured after 30 mins by fluorescence based assay. It counts as cell-based.

For experiment [2], the target named is T2, Neuropeptide Y receptor type 4 (Homo sapiens, UniProt P50391). Briefly: Displacement of (sCy5)-[Lys2 Arg4]-BVD15 from GFP-tagged Y4R in human HEK293T cells assessed as inhibitory constant incubated for 5 mins followed by (sCy5)-[Lys2 Arg4]-BVD15 addition and measured after 30 mins by fluorescence based assay. It counts as cell-based. The method in brief:
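Competitors (10^-10–10^-6 M) added in HBSS/0.1% BSA with H33342 for 5 min, then 100 nM final (sCy5)-[Lys²Arg⁴]-BVD15 for 30 min at 37 °C. Washed and imaged confocally; granule counts per cell. Non-specific binding with 100 nM PP.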

For experiment [3], the species on record is Homo sapiens. Briefly: Selectivity index, ratio of Ki of GFP-tagged Y4R in human HEK293T cells to Ki GFP-tagged Y1R in human HEK293T cells. It counts as cell-based. The method in brief:
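Ratio of mean Ki values, Y4/Y1, from whole-cell competition binding in tetracycline-induced 293TR Y1-GFP or Y4-GFP cells. Tracer was 100 nM (sCy5)-[Lys²Arg⁴]-BVD15, added after 5 min competitor preincubation, then 30 min at 37 °C, with imaging read-out.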

The target of experiment [4] is T2, Neuropeptide Y receptor type 4. Briefly: Agonist activity at Y4R in human HEK293T cells assessed as increase in beta-arrestin recruitment incubated for 60 mins by Hoechst 33342 dye based fluorescence analysis. Background: Arrestin recruitment assays detect the binding of arrestin to an activated receptor.
The target is the same in experiment [5]. The experiment is described as follows: Agonist activity at Y4R in human HEK293T cells assessed as increase in beta-arrestin recruitment incubated for 60 mins by Hoechst 33342 dye based fluorescence analysis relative to pancreatic polypeptide.
For experiment [6], the target named is T3, Neuropeptide Y receptor type 1 (Homo sapiens) (UniProt P25929).
T3 sequence (whole entry): T1 sequence (P25929 whole entry)
Briefly: Potency index, ratio of Ki of compound to Ki of 1229U91 for displacement of (sCy5)-[Lys2 Arg4]-BVD15 from GFP-tagged Y1R in human HEK293T cells assessed as inhibitory constant incubated for 5 mins followed by (sCy5)-[Lys2 Arg4]-BVD15 addition and measured after 30 mins by fluorescence based assay.

Positions of bridges follow the written chain, without caps; N, C: chain ends. Non-standard residues stand in square brackets, D forms with d. Residues, ends and D or L forms follow the SMILES beside them. Chains are numbered I, II in the order given. Dap = NC[C@H](N)C(=O)O

What is called Ki is the equilibrium dissociation constant of an inhibitor or competing ligand from its target. Usually EC50 stands for the concentration at which the effect is half-maximal.

T2 sequence (P50391 whole entry): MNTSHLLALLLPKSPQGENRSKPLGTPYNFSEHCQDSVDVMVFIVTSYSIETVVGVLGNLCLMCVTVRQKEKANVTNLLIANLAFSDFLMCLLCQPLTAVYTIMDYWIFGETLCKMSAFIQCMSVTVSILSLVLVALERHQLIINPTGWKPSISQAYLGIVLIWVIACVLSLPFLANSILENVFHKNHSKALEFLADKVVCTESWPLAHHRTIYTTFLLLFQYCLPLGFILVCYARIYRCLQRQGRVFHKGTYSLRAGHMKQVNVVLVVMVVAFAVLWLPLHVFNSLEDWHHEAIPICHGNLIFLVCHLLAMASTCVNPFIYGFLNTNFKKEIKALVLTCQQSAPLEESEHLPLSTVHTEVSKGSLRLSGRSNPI

With `CC[C@H](C)[C@H](N)C(=O)N[C@H]1CCC(=O)NC[C@@H](C(=O)N[C@@H](Cc2ccc(O)cc2)C(=O)N[C@@H](CCCNC(=N)N)C(=O)N[C@@H](CC(C)C)C(=O)N[C@@H](CCCNC(=N)N)C(=O)N[C@@H](Cc2ccc(O)cc2)C(N)=O)NC(=O)[C@@H]2CCCN2C(=O)[C@@H](NC(=O)[C@@H](N)[C@@H](C)CC)CCC(=O)NC[C@@H](C(=O)N[C@@H](Cc2ccc(O)cc2)C(=O)N[C@@H](C)C(=O)N[C@@H](CC(C)C)C(=O)N[C@@H](CCCNC(=N)N)C(=O)N[C@@H](Cc2ccc(O)cc2)C(N)=O)NC(=O)[C@@H]2CCCN2C1=O` (I: H-IEP[Dap]YALRY-NH2 / II: H-IEP[Dap]YRLRY-NH2; amide I:2-II:4, I:4-II:2), the inhibitory constant (Ki) in experiment [1] was 0.575 nM; in experiment [2] it was 245 nM. For the same compound, the Ratio Ki in experiment [3] stood at 419. For the same compound, the 50% effective concentration (EC50) in experiment [4] was 7.59 nM. Besides, in experiment [5], the Rmax came to 49.1%. Besides, the Ki ratio in experiment [6] is 2.

The record behind these values is ChEMBL document CHEMBL4402612, “Heterodimeric Analogues of the Potent Y1R Antagonist 1229U91, Lacking One of the Pharmacophoric C-Terminal Structures, Retain Potent Y1R Affinity and Show Improved Selectivity over Y4R” (J Med Chem, 2020).
